# Screens as filed in PubChem BioAssay.
# This is a sample that favours compounds with a hit; in the whole collection about 1% have one here.
# Hsp70 act = Hsp70 transcriptional activators, primary screen, cell-based, HeLa, Hsp70 promoter luciferase, luminescence, 10 µM | HeLa Hsp70 promoter luciferase reporter; scaled: vehicle 0, proteasome-inhibitor control 100% | activation, % at 10 µM | actives 0.04% (n = 200,000);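 active means activation above the mean across all tested compounds plus 3 SD, cutoff set per campaign, cut at about 5.5% in these data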;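 further: 100% = MG132 at 30 µM as the positive control and 0% = DMSO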
# NOD2 RIPK2 PPI = NOD2-RIPK2 binding disruptors in cells, primary screen, fluorescence, CHO cells, BLA complementation; Receptor-interacting serine/threonine-protein kinase 2 (Homo sapiens), O43353; CCF4 ratio; inhibition, % at 4.98 µM; actives 0.38% (n = 360,000); in the data active means inhibition above about 21%;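 further: 0% = vehicle only and 100% = reference blocker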
# TLR4-MyD88 BLA = inhibitors of TLR4-MyD88 association in cells, primary screen, cell-based, HeLa CL3-4, BLA complementation, FRET ratio | Toll-like receptor 4 (Homo sapiens) + Myeloid differentiation primary response protein … | HeLa CL3-4 TLR4/MyD88 BLA complementation | inhibition, % at 8.4 µM | actives 0.18% (n = 200,000) | AID 861, 2007; in the data active means inhibition above about 25%;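 further: 0% = vehicle and 100% = reference inhibitor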
# TLR9-MyD88 block = inhibitors of TLR9-MyD88 association in cells, primary screen, cell-based, CHO, BLA complementation, fluorescence | AID 504734, 2011 | CCF4 FRET ratio | Toll-like receptor 9 (Homo sapiens) + Myeloid differentiation primary response protein … | actives 0.21% (n = 340,000) | inhibition, % at 4.98 µM;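 active means inhibition above the mean over all tested compounds plus 3 SD, cut at about 21% in these data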;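 further: 0% = DMSO only wells and 100% = clavulanate BLA inhibitor control wells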
# MT stabilize HCS = microtubule stabilizers in HeLa cells, primary screen, imaging, high-content imaging | actives 0.83% (n = 200,000) | % tubulin-high responders, % at 10 µM | HeLa tubulin immunostaining HCS, 24 h; share of cells brighter than vehicle mean+2SD | AID 2205, 2009;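 active means plate Z-score above 3 for both tubulin-high and condensed-nucleus cell shares, with cell loss under 80%, at 10 µM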;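 further: anti alpha tubulin signal scored within the nucleus-defined area of each cell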
# b-catenin transl = modulators of beta-catenin nuclear translocation, primary screen, imaging, HeLa cells, immunofluorescence, high-content. nuclear translocation activity, % at 5 µM. actives 0.3% (n = 190,000);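 active means nuclear translocation activity above 50% at 5 µM, with a well cell count of 50 or more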;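 further: per-cell ratio of nuclear to cytoplasmic median beta-catenin stain intensity; plate controls were DMSO negative control for no effect and GSK-3 inhibitor IX positive control for full effect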
#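 Test system: human HeLa cell line; Doses: 5 µM primary, 0.02–20 µM confirmation; Incubation: 24 h compound exposure, 37°C; Detection: beta-catenin immunofluorescence imaging with DAPI; Read-out: beta-catenin nuclear/cytoplasmic ratio, % activation.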
# TLR9-MyD88 conf = TLR9-MyD88 association inhibitors, retest, confirmation, cell-based, CHO, BLA complementation, fluorescence, triplicate. actives 51% (n = 680). inhibition, % at 4.98 µM. shares compounds with TLR9-MyD88 block. CCF4 FRET ratio;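 active means mean inhibition across three repeats above about 21% taken from the earlier screen, limit read from the data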;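 further: blue over green emission ratio reports constitutive TLR9 MyD88 association via BLA complementation; 0% = DMSO vehicle wells and 100% = clavulanate BLA inhibitor wells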
# BLA counter-1 = beta-lactamase reporter inhibitors in CHO cells, artefact control for TLR9-MyD88 binding inhibitor project, cell-based, fluorescence; shares compounds with TLR9-MyD88 block; CHO-BLA cells, CCF4 FRET ratio, BLA reporter; inhibition, % at 4.98 µM; actives 7% (n = 680); AID 540251, 2011;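 active means mean inhibition above a 50% cutoff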;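 further: counterscreen of TLR9-MyD88 hits on CMV-driven BLA in CHO-K1 cells; 0% = DMSO alone and 100% = clavulanate blocking BLA; higher means less blue over green ratio so more BLA blockade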
# TLR9 CHO cytotox = CHO cell viability loss – luminescence, single concentration, cytotoxicity control for TLR9-MyD88 binding inhibitor project | inhibition, % at 4.98 µM | AID 588336, 2011 | actives 39% (n = 680) | shares compounds with TLR9-MyD88 block | TLR9-MyD88 CHO cells cytotoxicity; in the data active means inhibition above about 11%
# NOD2-RIPK2 conf = NOD2-RIPK2 binding disruptors, retest, confirmation, fluorescence, CHO cells, BLA complementation, triplicate | shares compounds with NOD2 RIPK2 PPI | CCF4 FRET | inhibition, % at 4.98 µM | actives 70% (n = 1,200) | AID 624370, 2012;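 active means mean inhibition across replicates above a set limit taken from the earlier primary screen, cut at about 21% in these data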;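 further: 0% = DMSO-only wells and the high end = clavulanate BLA-blocked wells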
# BLA counter-2 = counter-screen for NOD2-RIPK2 interaction inhibitors: BLA reporter | shares compounds with NOD2 RIPK2 PPI | CHO BLA reporter, CCF4 FRET ratio, counterscreen | inhibition, % at 4.98 µM | actives 57% (n = 1,200) | AID 624371;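 active means mean inhibition above the low-control mean inhibition plus three low-control SD, cut at about 11% in these data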;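 further: 0% = DMSO only wells and 100% = clavulanate high control wells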
# An asterisk follows results filed as active; nt = not tested or not shown; ! = a repeat was not active.
SMILES,Hsp70 act,NOD2 RIPK2 PPI,TLR4-MyD88 BLA,TLR9-MyD88 block,MT stabilize HCS,b-catenin transl,TLR9-MyD88 conf,BLA counter-1,TLR9 CHO cytotox,NOD2-RIPK2 conf,BLA counter-2
O=C1NC[C@@H](CCCCN2C[C@H](Cc3ccc(O)cc3)N(Cc3ccccc3)C(=O)C2=O)N(Cc2ccccc2)C1=O,nt,-7,nt,nt,nt,nt,nt,nt,nt,nt,nt
CC(C)NC(=S)N/N=C/c1cc(Br)ccc1O,0,15,19,21*,3,-2,16,9,4,nt,nt
Cn1c(CNC(=O)CCNC(=O)c2ccccc2)cc(=O)n(C)c1=O,nt,3,nt,26*,nt,nt,2,2,0,nt,nt
COc1ccc(CC2=CC(=O)c3ccccc3C2=O)cc1,nt,63*,nt,24*,nt,nt,8,-8,84*,48*,-9
Cc1ccc(S(=O)(=O)NN=Cc2ccccc2Cl)cc1,nt,-11,nt,-5,nt,nt,nt,nt,nt,nt,nt
Nn1c(SCC(=O)NC2CCS(=O)(=O)C2)nc2scc(-c3ccccc3)c2c1=O (stereo unspecified),nt,3,nt,8,nt,nt,nt,nt,nt,nt,nt
Nc1cccc2c1C(=O)N(Cc1cccc(Cl)c1)C2=O,0,35*,20,21*,2,nt,17,20,4,32*,45*
Cc1ccc(-c2nc3cnccn3c2Nc2c(C)cccc2C)o1,0,49*,17,29*,3,-2,14,18,9,36*,41*
CCN1CCN(c2ccc(S(=O)(=O)N3CCCCC3)cc2NC(=O)/C=C/c2ccc([N+](=O)[O-])cc2)CC1,nt,0,nt,-2,nt,nt,nt,nt,nt,nt,nt
FC(F)(F)c1nnc2sc(-c3ccccn3)nn12,0,-4,-1,6,3,0,nt,nt,nt,nt,nt
O=c1[nH]c(=S)[nH]c2c1C(c1ccc(F)cc1)OC(C1CCCCC1)C2 (stereo unspecified),nt,8,nt,nt,nt,nt,nt,nt,nt,nt,nt
CC(C)c1nc2sc3c(SCC(=O)NCc4ccco4)ncnc3c2c2c1CCC2,0,1,2,0,3,16,nt,nt,nt,nt,nt
O=S(=O)(Nc1cccc2cccnc12)c1ccccc1,nt,39*,nt,35*,nt,nt,18,7,98*,54*,18*
C=CCc1ccc(OCc2ccc(C(=O)Nc3ccc(NC(C)=O)cc3)o2)c(OC)c1,nt,10,nt,-7,nt,nt,nt,nt,nt,nt,nt
N#Cc1c([N+](=O)[O-])cc([N+](=O)[O-])cc1S(=O)(=O)Cc1ccccc1,nt,86*,nt,46*,nt,nt,40*,23,98*,92*,34*
COc1ccc2c(c1)CSC(c1ccccc1)C2=O (stereo unspecified),nt,-1,nt,0,nt,nt,nt,nt,nt,nt,nt
N#CC(C#N)=C1C=CC=CN1/C(=C\c1ccco1)C(=O)c1ccc(Br)cc1,0,91*,7,42*,4,5,46*,5,98*,93*,18*
CCCCN(C(=O)CSc1nnc(-c2ccccc2)n1C)c1c(N)n(Cc2ccccc2)c(=O)[nH]c1=O,0,2,0,21*,6,-1,-1,-1,1,nt,nt
Cc1ccc(-n2sc3cc(F)ccc3c2=O)c(C)c1,nt,38*,nt,30*,nt,nt,19,-1,85*,26*,15*
CCC(=O)OCCNc1cc(Sc2nc3ccccc3s2)c2nonc2c1[N+](=O)[O-],0,49*,10,39*,2,nt,61*,13,98*,75*,14*
O=C(O)c1ccc(/C=N/NC(=O)c2cc(-c3cccs3)nc3ccccc23)cc1,0,-7,-6,2,3,2,nt,nt,nt,nt,nt
COc1ccccc1-c1nn2c(-c3ccc(C(C)(C)C)cc3)nnc2s1,nt,nt,nt,nt,nt,-6,nt,nt,nt,nt,nt
C=C1CC(COc2ccc3c(C)c(Cl)c(=O)oc3c2)(c2ccccc2)OC1=O (stereo unspecified),nt,60*,nt,24*,nt,nt,23*,8,98*,74*,28*
COc1ccc(/C=N/N2CCN(Cc3ccc(C)cc3)CC2)cc1Br,nt,4,nt,-8,nt,nt,nt,nt,nt,nt,nt
COc1ccc(OC)c2c1C(=O)C(Cl)=C(Cl)C2=O,nt,86*,nt,46*,nt,2,70*,24,97*,88*,34*
SMILES,Hsp70 act,NOD2 RIPK2 PPI,TLR4-MyD88 BLA,TLR9-MyD88 block,MT stabilize HCS,b-catenin transl,TLR9-MyD88 conf,BLA counter-1,TLR9 CHO cytotox,NOD2-RIPK2 conf,BLA counter-2
Cc1ccc(C(=O)Sc2cccccc2=O)cc1,nt,35*,nt,30*,nt,nt,21*,11,99*,48*,16*
Nc1cccc2c1C(=O)N(C(=O)c1cccc(S(=O)(=O)N3CCCCCC3)c1)C2=O,0,28*,16,25*,2,1,16,14,4,33*,38*
O=C(c1nnsc1S(=O)c1ccc(Cl)cc1)N1CCOCC1 (stereo unspecified),0,52*,6,28*,6,-3,31*,1,101*,68*,21*
CC1=Nc2ccc(C)cc2/C1=C/c1c(N)n2oc(C)cc2nc1=O,1,55*,-8,21*!,2,1,15,19,4,42*,29*
COc1ccc(NC(=O)C2Cc3c(-c4ccccc4Oc4ccccc4)ccnc3O2)cc1OC (stereo unspecified),nt,-7,nt,nt,nt,nt,nt,nt,nt,nt,nt
COc1cc(OC)c(C2=NOC(C(=O)NCc3cccnc3)C2)cc1Cl (stereo unspecified),nt,-1,nt,-12,nt,nt,nt,nt,nt,nt,nt
Nc1c(C(=O)N2CCCC2)sc2nc(-c3ccccc3)ccc12,nt,34*,nt,30*,nt,-2,32*,30,5,52*,61*
COc1ccc(C(=O)/C=C/c2ccc(O)cc2)c(O)c1CC=C(C)C,0,3,-6,5,3,0,nt,nt,nt,nt,nt
O=[N+]([O-])c1ccc(C2=NN(c3ccccc3)C(c3ccco3)C2)cc1 (stereo unspecified),nt,41*,nt,59*,nt,0,40*,41,5,73*,69*
CNC(=O)C1Cc2c(-c3ccccc3Oc3ccccc3)ccnc2O1 (stereo unspecified),nt,0,nt,nt,nt,nt,nt,nt,nt,nt,nt
